The source made the active and inactive calls. The rule behind the calls is not given here. Where a SMILES comes first, the peptide text is derived from it. [ ]: non-standard residue; d: D form. The star is where a group is joined. Ethyl(2-stearoyloxy) = CCCCCCCCCCCCCCCCCC(=O)OCC*; Ethyl(2-palmitoyloxy) = CCCCCCCCCCCCCCCC(=O)OCC*; CH2CH2OBz(4-tBu) = CC(C)(C)c1ccc(C(=O)OCC*)cc1; Ethyl(2-decanoyloxy) = CCCCCCCCCC(=O)OCC*; Ethyl(2-butanoyloxy) = CCCC(=O)OCC*; Ethyl(2-OPiv) = CC(C)(C)C(=O)OCC*; Mpa = O=C(O)CCS
Target: Gap junction alpha-1 protein (Homo sapiens) (UniProt P17302)
Assay: Inhibition of Cx43 in hypoxic-acidic ion-shifted ringers solution-induced human cerebral microvascular endothelial cell model of ischaemic injury assessed as ATP release at 10 uM measured after 2 hrs by luciferin-luciferase based luminescence assay relative to control
Set-up: scale not given: the % may be the effect or the level left
Outline: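 hCMVEC (passages 8-17) seeded at 2 x 10^6/well on collagen-I (1 µg/cm²) and grown 48 h to a confluent monolayer. Washed in NR, then exposed 2 h in HAIR (pH 6.6, N₂-bubbled, low Ca²⁺, K-gluconate/NMDG) containing peptide at 10 µM. Supernatant diluted 1:10 in firefly luciferase mix and read at 560 nm against an ATP standard (0-50 nM). Expressed as % of HAIR-only, mean of n=3.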

Sequence of Gap junction alpha-1 protein (Homo sapiens) (P17302 whole entry): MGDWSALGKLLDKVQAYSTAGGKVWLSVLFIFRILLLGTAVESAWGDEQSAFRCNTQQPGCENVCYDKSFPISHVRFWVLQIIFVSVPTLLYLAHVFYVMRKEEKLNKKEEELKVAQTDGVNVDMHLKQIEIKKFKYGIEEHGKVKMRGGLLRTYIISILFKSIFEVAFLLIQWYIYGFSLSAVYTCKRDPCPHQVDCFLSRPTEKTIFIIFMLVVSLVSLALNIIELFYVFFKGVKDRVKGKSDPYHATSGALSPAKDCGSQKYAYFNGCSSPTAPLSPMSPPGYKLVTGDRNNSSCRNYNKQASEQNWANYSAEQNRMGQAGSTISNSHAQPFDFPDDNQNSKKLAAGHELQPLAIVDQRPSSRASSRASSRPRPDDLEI

| SMILES | Activity |
| --- | --- |
| CCCC(=O)OCCSC[C@H](NC(=O)[C@@H]1CCCN1C(=O)[C@H](CCCNC(=N)N)NC(=O)[C@H](CO)NC(=O)[C@H](CC(C)C)NC(=O)[C@H](Cc1ccccc1)NC(=O)[C@H](CS)NC(=O)[C@H](CC(=O)O)NC(=O)[C@@H](N)C(C)C)C(=O)N[C@@H](CCC(=O)O)C(=O)N[C@@H](CCCCN)C(=O)N[C@H](C(=O)O)[C@@H](C)O (H-VDCFLSRPC(Ethyl(2-butanoyloxy))EKT-OH) | inactive |
| CCCCCCCCCC(=O)OCCSC[C@H](NC(=O)[C@@H]1CCCN1C(=O)[C@H](CCCNC(=N)N)NC(=O)[C@H](CO)NC(=O)[C@H](CC(C)C)NC(=O)[C@H](Cc1ccccc1)NC(=O)[C@H](CS)NC(=O)[C@H](CC(=O)O)NC(=O)[C@@H](N)C(C)C)C(=O)N[C@@H](CCC(=O)O)C(=O)N[C@@H](CCCCN)C(=O)N[C@H](C(=O)O)[C@@H](C)O (H-VDCFLSRPC(Ethyl(2-decanoyloxy))EKT-OH) | inactive |
| CCCCCCCCCCCCCCCC(=O)OCCSC[C@H](NC(=O)[C@@H]1CCCN1C(=O)[C@H](CCCNC(=N)N)NC(=O)[C@H](CO)NC(=O)[C@H](CC(C)C)NC(=O)[C@H](Cc1ccccc1)NC(=O)[C@H](CS)NC(=O)[C@H](CC(=O)O)NC(=O)[C@@H](N)C(C)C)C(=O)N[C@@H](CCC(=O)O)C(=O)N[C@@H](CCCCN)C(=O)N[C@H](C(=O)O)[C@@H](C)O (H-VDCFLSRPC(Ethyl(2-palmitoyloxy))EKT-OH) | 102% |
| CCCCCCCCCCCCCCCCCC(=O)OCCSC[C@H](NC(=O)[C@@H]1CCCN1C(=O)[C@H](CCCNC(=N)N)NC(=O)[C@H](CO)NC(=O)[C@H](CC(C)C)NC(=O)[C@H](Cc1ccccc1)NC(=O)[C@H](CS)NC(=O)[C@H](CC(=O)O)NC(=O)[C@@H](N)C(C)C)C(=O)N[C@@H](CCC(=O)O)C(=O)N[C@@H](CCCCN)C(=O)N[C@H](C(=O)O)[C@@H](C)O (H-VDCFLSRPC(Ethyl(2-stearoyloxy))EKT-OH) | 102% |
| CC(C)C[C@H](NC(=O)[C@H](Cc1ccccc1)NC(=O)[C@H](CS)NC(=O)[C@H](CC(=O)O)NC(=O)[C@@H](N)C(C)C)C(=O)N[C@@H](CO)C(=O)N[C@@H](CCCNC(=N)N)C(=O)N1CCC[C@H]1C(=O)N[C@H](C(=O)N[C@@H](CSCCOC(=O)c1ccc(C(C)(C)C)cc1)C(=O)N[C@@H](CCCCN)C(=O)N[C@H](C(=O)O)[C@@H](C)O)[C@@H](C)O (H-VDCFLSRPTC(CH2CH2OBz(4-tBu))KT-OH) | inactive |
| CC(C)C[C@H](NC(=O)[C@H](Cc1ccccc1)NC(=O)[C@H](CS)NC(=O)[C@H](CC(=O)O)NC(=O)[C@@H](N)C(C)C)C(=O)N[C@@H](CO)C(=O)N[C@@H](CCCNC(=N)N)C(=O)N1CCC[C@H]1C(=O)N[C@H](C(=O)N[C@@H](CSCCOC(=O)C(C)(C)C)C(=O)N[C@@H](CCCCN)C(=O)N[C@H](C(=O)O)[C@@H](C)O)[C@@H](C)O (H-VDCFLSRPTC(Ethyl(2-OPiv))KT-OH) | inactive |
| CCCC(=O)OCCSC[C@H](NC(=O)[C@@H](NC(=O)[C@@H]1CCCN1C(=O)[C@H](CCCNC(=N)N)NC(=O)[C@H](CO)NC(=O)[C@H](CC(C)C)NC(=O)[C@H](Cc1ccccc1)NC(=O)[C@H](CS)NC(=O)[C@H](CC(=O)O)NC(=O)[C@@H](N)C(C)C)[C@@H](C)O)C(=O)N[C@@H](CCCCN)C(=O)N[C@H](C(=O)O)[C@@H](C)O (H-VDCFLSRPTC(Ethyl(2-butanoyloxy))KT-OH) | 32% |
| CCCCCCCCCC(=O)OCCSC[C@H](NC(=O)[C@@H](NC(=O)[C@@H]1CCCN1C(=O)[C@H](CCCNC(=N)N)NC(=O)[C@H](CO)NC(=O)[C@H](CC(C)C)NC(=O)[C@H](Cc1ccccc1)NC(=O)[C@H](CS)NC(=O)[C@H](CC(=O)O)NC(=O)[C@@H](N)C(C)C)[C@@H](C)O)C(=O)N[C@@H](CCCCN)C(=O)N[C@H](C(=O)O)[C@@H](C)O (H-VDCFLSRPTC(Ethyl(2-decanoyloxy))KT-OH) | 96% |
| CCCCCCCCCCCCCCCC(=O)OCCSC[C@H](NC(=O)[C@@H](NC(=O)[C@@H]1CCCN1C(=O)[C@H](CCCNC(=N)N)NC(=O)[C@H](CO)NC(=O)[C@H](CC(C)C)NC(=O)[C@H](Cc1ccccc1)NC(=O)[C@H](CS)NC(=O)[C@H](CC(=O)O)NC(=O)[C@@H](N)C(C)C)[C@@H](C)O)C(=O)N[C@@H](CCCCN)C(=O)N[C@H](C(=O)O)[C@@H](C)O (H-VDCFLSRPTC(Ethyl(2-palmitoyloxy))KT-OH) | 114% |
| CCCCCCCCCCCCCCCCCC(=O)OCCSC[C@H](NC(=O)[C@@H](NC(=O)[C@@H]1CCCN1C(=O)[C@H](CCCNC(=N)N)NC(=O)[C@H](CO)NC(=O)[C@H](CC(C)C)NC(=O)[C@H](Cc1ccccc1)NC(=O)[C@H](CS)NC(=O)[C@H](CC(=O)O)NC(=O)[C@@H](N)C(C)C)[C@@H](C)O)C(=O)N[C@@H](CCCCN)C(=O)N[C@H](C(=O)O)[C@@H](C)O (H-VDCFLSRPTC(Ethyl(2-stearoyloxy))KT-OH) | 83.7% |
| CC(C)C[C@H](NC(=O)[C@H](Cc1ccccc1)NC(=O)[C@H](CS)NC(=O)[C@H](CC(=O)O)NC(=O)[C@@H](N)C(C)C)C(=O)N[C@@H](CO)C(=O)N[C@@H](CCCNC(=N)N)C(=O)N1CCC[C@H]1C(=O)N[C@H](C(=O)N[C@@H](CCC(=O)O)C(=O)N[C@@H](CCCCN)C(=O)N[C@@H](CSCCOC(=O)c1ccc(C(C)(C)C)cc1)C(=O)O)[C@@H](C)O (H-VDCFLSRPTEKC(CH2CH2OBz(4-tBu))-OH) | inactive |
| CC(C)C[C@H](NC(=O)[C@H](Cc1ccccc1)NC(=O)[C@H](CS)NC(=O)[C@H](CC(=O)O)NC(=O)[C@@H](N)C(C)C)C(=O)N[C@@H](CO)C(=O)N[C@@H](CCCNC(=N)N)C(=O)N1CCC[C@H]1C(=O)N[C@H](C(=O)N[C@@H](CCC(=O)O)C(=O)N[C@@H](CCCCN)C(=O)N[C@@H](CSCCOC(=O)C(C)(C)C)C(=O)O)[C@@H](C)O (H-VDCFLSRPTEKC(Ethyl(2-OPiv))-OH) | inactive |
| CCCC(=O)OCCSC[C@H](NC(=O)[C@H](CCCCN)NC(=O)[C@H](CCC(=O)O)NC(=O)[C@@H](NC(=O)[C@@H]1CCCN1C(=O)[C@H](CCCNC(=N)N)NC(=O)[C@H](CO)NC(=O)[C@H](CC(C)C)NC(=O)[C@H](Cc1ccccc1)NC(=O)[C@H](CS)NC(=O)[C@H](CC(=O)O)NC(=O)[C@@H](N)C(C)C)[C@@H](C)O)C(=O)O (H-VDCFLSRPTEKC(Ethyl(2-butanoyloxy))-OH) | inactive |
| CCCCCCCCCC(=O)OCCSC[C@H](NC(=O)[C@H](CCCCN)NC(=O)[C@H](CCC(=O)O)NC(=O)[C@@H](NC(=O)[C@@H]1CCCN1C(=O)[C@H](CCCNC(=N)N)NC(=O)[C@H](CO)NC(=O)[C@H](CC(C)C)NC(=O)[C@H](Cc1ccccc1)NC(=O)[C@H](CS)NC(=O)[C@H](CC(=O)O)NC(=O)[C@@H](N)C(C)C)[C@@H](C)O)C(=O)O (H-VDCFLSRPTEKC(Ethyl(2-decanoyloxy))-OH) | inactive |
| CCCCCCCCCCCCCCCC(=O)OCCSC[C@H](NC(=O)[C@H](CCCCN)NC(=O)[C@H](CCC(=O)O)NC(=O)[C@@H](NC(=O)[C@@H]1CCCN1C(=O)[C@H](CCCNC(=N)N)NC(=O)[C@H](CO)NC(=O)[C@H](CC(C)C)NC(=O)[C@H](Cc1ccccc1)NC(=O)[C@H](CS)NC(=O)[C@H](CC(=O)O)NC(=O)[C@@H](N)C(C)C)[C@@H](C)O)C(=O)O (H-VDCFLSRPTEKC(Ethyl(2-palmitoyloxy))-OH) | 131% |
| CCCCCCCCCCCCCCCCCC(=O)OCCSC[C@H](NC(=O)[C@H](CCCCN)NC(=O)[C@H](CCC(=O)O)NC(=O)[C@@H](NC(=O)[C@@H]1CCCN1C(=O)[C@H](CCCNC(=N)N)NC(=O)[C@H](CO)NC(=O)[C@H](CC(C)C)NC(=O)[C@H](Cc1ccccc1)NC(=O)[C@H](CS)NC(=O)[C@H](CC(=O)O)NC(=O)[C@@H](N)C(C)C)[C@@H](C)O)C(=O)O (H-VDCFLSRPTEKC(Ethyl(2-stearoyloxy))-OH) | 129% |
| CC(C)C[C@H](NC(=O)[C@H](Cc1ccccc1)NC(=O)[C@H](CS)NC(=O)[C@H](CC(=O)O)NC(=O)[C@@H](NC(=O)CCSCCOC(=O)c1ccc(C(C)(C)C)cc1)C(C)C)C(=O)N[C@@H](CO)C(=O)N[C@@H](CCCNC(=N)N)C(=O)N1CCC[C@H]1C(=O)N[C@H](C(=O)N[C@@H](CCC(=O)O)C(=O)N[C@@H](CCCCN)C(=O)N[C@H](C(=O)O)[C@@H](C)O)[C@@H](C)O ([Mpa](CH2CH2OBz(4-tBu))VDCFLSRPTEKT-OH) | inactive |
| CC(C)C[C@H](NC(=O)[C@H](Cc1ccccc1)NC(=O)[C@H](CS)NC(=O)[C@H](CC(=O)O)NC(=O)[C@@H](NC(=O)CCSCCOC(=O)C(C)(C)C)C(C)C)C(=O)N[C@@H](CO)C(=O)N[C@@H](CCCNC(=N)N)C(=O)N1CCC[C@H]1C(=O)N[C@H](C(=O)N[C@@H](CCC(=O)O)C(=O)N[C@@H](CCCCN)C(=O)N[C@H](C(=O)O)[C@@H](C)O)[C@@H](C)O ([Mpa](Ethyl(2-OPiv))VDCFLSRPTEKT-OH) | inactive |
| CCCC(=O)OCCSCCC(=O)N[C@H](C(=O)N[C@@H](CC(=O)O)C(=O)N[C@@H](CS)C(=O)N[C@@H](Cc1ccccc1)C(=O)N[C@@H](CC(C)C)C(=O)N[C@@H](CO)C(=O)N[C@@H](CCCNC(=N)N)C(=O)N1CCC[C@H]1C(=O)N[C@H](C(=O)N[C@@H](CCC(=O)O)C(=O)N[C@@H](CCCCN)C(=O)N[C@H](C(=O)O)[C@@H](C)O)[C@@H](C)O)C(C)C ([Mpa](Ethyl(2-butanoyloxy))VDCFLSRPTEKT-OH) | 28.8% |
| CCCCCCCCCC(=O)OCCSCCC(=O)N[C@H](C(=O)N[C@@H](CC(=O)O)C(=O)N[C@@H](CS)C(=O)N[C@@H](Cc1ccccc1)C(=O)N[C@@H](CC(C)C)C(=O)N[C@@H](CO)C(=O)N[C@@H](CCCNC(=N)N)C(=O)N1CCC[C@H]1C(=O)N[C@H](C(=O)N[C@@H](CCC(=O)O)C(=O)N[C@@H](CCCCN)C(=O)N[C@H](C(=O)O)[C@@H](C)O)[C@@H](C)O)C(C)C ([Mpa](Ethyl(2-decanoyloxy))VDCFLSRPTEKT-OH) | inactive |

— ChEMBL document CHEMBL4673184, “Synthesis and biological evaluation of S-lipidated lipopeptides of a connexin 43 channel inhibitory peptide” (RSC Med Chem, 2020)
